This note sets out measurements from ChEMBL document CHEMBL1909581, “Growth inhibition of human lung cancer cells via down-regulation of epidermal growth factor receptor signaling by yuanhuadine, a daphnane diterpene from Daphne genkwa” (J Nat Prod, 2011).

The source made the active and inactive calls. The calls are words filed in the database; no cut-off is given here.

One data set deals with NCI-H1993. The data set can be described thus: Antiproliferative activity against human NCI-H1993 cells after 3 days by SRB assay. The settings on record: NCI-H1993, 72 h. Format: functional, cell-based. A general note: In SRB staining, fixed cells bind dye roughly in proportion to their protein.
A short description of data set [1]: Antiproliferative activity against human H1299 cells after 3 days by SRB assay. Format: functional, cell-based. The settings on record: NCI-H1299, 72 h. Summed up:
(§1)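 Cells seeded at 5 × 10^4 cells/mL and exposed to a range of concentrations for 3 days. Fixed with 10% TCA, then SRB stain read. Growth expressed as % of solvent-treated control. IC50 obtained by nonlinear regression of percent survival versus concentration.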

For another data set, the system named is SK-HEP1. The data set is described as follows: Antiproliferative activity against human SKHEP1 cells after 3 days by SRB assay. Format: functional, cell-based. The conditions noted are these: SK-HEP1, 72 h. The essentials:
as §1

For another data set, the system named is MRC5. The data set is described as follows: Antiproliferative activity against human MRC5 cells after 3 days by SRB assay. Format: cell-based. The settings on record: mrc5, 72 h. The essentials: as §1
Data set [2] deals with A549. The data set can be described thus: Antiproliferative activity against human A549 cells assessed as growth inhibition incubated for 24 hrs measured 48 hrs after compound washout by SRB assay. Format: functional, cell-based.
The test system of data set [3] is A549. The data set can be described thus: Cell cycle arrest in human A549 cells assessed as accumulation at G0/G1 phase at 20 nM after 24 hrs by propidium iodide staining-based flow cytometric analysis (reference value: 49.6 %). Format: functional. On the technique in general: In flow cytometry, cells or beads pass a laser one at a time.
In data set [4] the test system is A549. The data set can be described thus: Cell cycle arrest in human A549 cells assessed as accumulation at Sub-G1 phase at 100 nM after 24 hrs by propidium iodide staining-based flow cytometric analysis (reference value: 0.2 %). Format: functional.
Data set [5] concerns A549. The data set can be described thus: Cell cycle arrest in human A549 cells assessed as accumulation at S phase at 100 nM after 24 hrs by propidium iodide staining-based flow cytometric analysis (reference value: 31.6 %). Format: functional.
In data set [6] the test system is A549. The data set is described as follows: Cell cycle arrest in human A549 cells assessed as accumulation at G0/G1 phase at 5 nM after 48 hrs by propidium iodide staining-based flow cytometric analysis (reference value: 49.6 %). Format: functional.
The subject of data set [7] is A549. The data set is described as follows: Cell cycle arrest in human A549 cells assessed as accumulation at S phase at 5 nM after 48 hrs by propidium iodide staining-based flow cytometric analysis (reference value: 31.6 %). Format: functional.
Data set [8] deals with A549. The data set can be described thus: Cell cycle arrest in human A549 cells assessed as accumulation at G2/M phase at 5 nM after 48 hrs by propidium iodide staining-based flow cytometric analysis (reference value: 18.9 %). Format: functional.
For data set [9], the system named is A549. The data set is described as follows: Cell cycle arrest in human A549 cells assessed as accumulation at Sub-G1 phase at 20 nM after 48 hrs by propidium iodide staining-based flow cytometric analysis (reference value: 0.2 %). Format: functional.
Data set [10] has as its system A549. The data set can be described thus: Cell cycle arrest in human A549 cells assessed as accumulation at G2/M phase at 20 nM after 48 hrs by propidium iodide staining-based flow cytometric analysis (reference value: 18.9 %). Format: functional.
Data set [11] has as its system A549. The data set is described as follows: Cell cycle arrest in human A549 cells assessed as accumulation at Sub-G1 phase at 100 nM after 48 hrs by propidium iodide staining-based flow cytometric analysis (reference value: 0.2 %). Format: functional.
In data set [12] the test system is A549. The data set can be described thus: Cell cycle arrest in human A549 cells assessed as accumulation at G0/G1 phase at 100 nM after 48 hrs by propidium iodide staining-based flow cytometric analysis (reference value: 49.6 %). Format: functional.
For data set [13], the system named is A549. The data set can be described thus: Cell cycle arrest in human A549 cells assessed as accumulation at S phase at 100 nM after 48 hrs by propidium iodide staining-based flow cytometric analysis (reference value: 31.6 %). Format: functional.
The test system of data set [14] is A549. The data set can be described thus: Cell cycle arrest in human A549 cells assessed as accumulation at G2/M phase at 100 nM after 48 hrs by propidium iodide staining-based flow cytometric analysis (reference value: 18.9 %). Format: functional.
The subject of data set [15] is A549. The data set can be described thus: Downregulation of c-myc expression in human A549 cells at G1 phase at 5 to 100 nM after 24 to 48 hrs by Western blot analysis. Format: functional, cell-based. Summed up:
(§2)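 A549 cells treated with a range of concentrations for 24 or 48 h. Lysates run on 6–15% SDS-PAGE and blotted to PVDF, blocked in 5% milk/PBST. Primary antibodies overnight at 4 °C, secondary 2 h at room temperature, ECL detection. Representative of three independent experiments.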

The test system of data set [16] is A549. The data set can be described thus: Downregulation of phosphorylated Rb expression in human A549 cells at G1 phase at 5 to 100 nM after 24 to 48 hrs by Western blot analysis. Format: functional, cell-based. The essentials:
as §2
On the technique in general: A western blot detects proteins with antibodies after separation by electrophoresis.

Data set [17] deals with Glycogen synthase kinase-3 beta (Homo sapiens) (UniProt P49841). The data set can be described thus: Inhibition of GSK3-beta in human A549 cells after 24 hrs by Western blot analysis. Format: cell-based. The essentials: (§3)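 A549 cells (RPMI 1640, 10% FBS, 37 °C, 5% CO2) exposed to the compound at various concentrations for 24 or 48 h. Lysates run on 6–15% SDS-PAGE, transferred to PVDF, probed with primary antibodies overnight at 4 °C, and detected by ECL. Blots shown are representative of three independent experiments.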

Data set [18] addresses Serine/threonine-protein kinase mTOR (Homo sapiens) (UniProt P42345). The data set is described as follows: Inhibition of MTOR phosphorylation in human A549 cells at 20 nM after 24 to 48 hrs by Western blot analysis. Format: cell-based. Summed up:
as §3

The target in data set [19] is Hepatocyte growth factor receptor (Homo sapiens) (UniProt P08581). The data set is described as follows: Inhibition of c-Met-mediated Akt phosphorylation in HGF-stimulated human A549 cells pretreated at 5 to 100 nM by Western blot analysis. Format: cell-based. Summed up:
(§4)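 A549 cells pretreated for 2 h with the compound at 5, 20 or 100 nM, then stimulated with HGF (50 ng/mL) for 10 min. c-Met and its downstream signalling proteins read by Western blot (SDS-PAGE, PVDF transfer, ECL detection).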

The target is the same in data set [20]. The data set is described as follows: Inhibition of c-Met-mediated FAK phosphorylation in HGF-stimulated human A549 cells pretreated at 5 to 100 nM by Western blot analysis. Format: cell-based. The essentials: as §4
Data set [21] has the same target. The data set can be described thus: Inhibition of c-Met-mediated 4EBP1 phosphorylation in HGF-stimulated human A549 cells pretreated at 5 to 100 nM by Western blot analysis. Format: cell-based. The essentials: as §4

Chain of Hepatocyte growth factor receptor (Homo sapiens) (P08581 whole entry): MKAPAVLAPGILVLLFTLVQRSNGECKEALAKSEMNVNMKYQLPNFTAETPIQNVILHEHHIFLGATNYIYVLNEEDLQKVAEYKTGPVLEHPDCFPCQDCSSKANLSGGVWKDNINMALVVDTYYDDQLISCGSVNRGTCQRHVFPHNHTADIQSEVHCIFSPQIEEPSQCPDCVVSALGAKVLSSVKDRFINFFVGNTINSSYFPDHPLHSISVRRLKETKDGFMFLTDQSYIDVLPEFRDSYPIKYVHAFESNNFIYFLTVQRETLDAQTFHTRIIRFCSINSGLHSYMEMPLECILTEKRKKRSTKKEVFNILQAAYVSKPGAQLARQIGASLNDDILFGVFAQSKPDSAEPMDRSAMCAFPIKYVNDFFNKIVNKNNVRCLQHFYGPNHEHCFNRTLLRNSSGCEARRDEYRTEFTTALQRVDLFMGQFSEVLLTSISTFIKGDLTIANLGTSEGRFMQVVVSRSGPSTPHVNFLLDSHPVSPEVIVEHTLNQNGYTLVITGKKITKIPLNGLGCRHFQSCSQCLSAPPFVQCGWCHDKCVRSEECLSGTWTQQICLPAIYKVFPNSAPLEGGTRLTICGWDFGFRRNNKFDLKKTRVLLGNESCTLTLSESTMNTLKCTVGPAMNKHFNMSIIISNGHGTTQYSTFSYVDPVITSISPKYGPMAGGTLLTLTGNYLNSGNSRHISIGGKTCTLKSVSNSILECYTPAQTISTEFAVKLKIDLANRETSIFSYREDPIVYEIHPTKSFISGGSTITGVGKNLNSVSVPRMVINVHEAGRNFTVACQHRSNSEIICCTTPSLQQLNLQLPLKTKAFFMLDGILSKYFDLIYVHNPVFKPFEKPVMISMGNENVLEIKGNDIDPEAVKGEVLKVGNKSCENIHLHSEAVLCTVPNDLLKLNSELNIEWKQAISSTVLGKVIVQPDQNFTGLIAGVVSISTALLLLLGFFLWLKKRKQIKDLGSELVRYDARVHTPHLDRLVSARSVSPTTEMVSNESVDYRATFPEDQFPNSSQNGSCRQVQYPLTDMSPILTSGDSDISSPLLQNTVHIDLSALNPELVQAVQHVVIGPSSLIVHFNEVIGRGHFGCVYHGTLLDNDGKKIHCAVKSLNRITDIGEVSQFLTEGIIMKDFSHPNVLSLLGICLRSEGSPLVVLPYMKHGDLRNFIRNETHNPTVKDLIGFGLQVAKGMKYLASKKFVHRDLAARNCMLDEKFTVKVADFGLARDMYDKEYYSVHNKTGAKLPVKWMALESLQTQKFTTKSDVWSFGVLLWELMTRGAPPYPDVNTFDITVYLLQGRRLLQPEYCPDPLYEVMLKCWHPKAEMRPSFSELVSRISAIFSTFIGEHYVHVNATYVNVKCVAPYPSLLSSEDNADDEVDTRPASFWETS
Chain of Glycogen synthase kinase-3 beta (Homo sapiens) (P49841 whole entry, looked up): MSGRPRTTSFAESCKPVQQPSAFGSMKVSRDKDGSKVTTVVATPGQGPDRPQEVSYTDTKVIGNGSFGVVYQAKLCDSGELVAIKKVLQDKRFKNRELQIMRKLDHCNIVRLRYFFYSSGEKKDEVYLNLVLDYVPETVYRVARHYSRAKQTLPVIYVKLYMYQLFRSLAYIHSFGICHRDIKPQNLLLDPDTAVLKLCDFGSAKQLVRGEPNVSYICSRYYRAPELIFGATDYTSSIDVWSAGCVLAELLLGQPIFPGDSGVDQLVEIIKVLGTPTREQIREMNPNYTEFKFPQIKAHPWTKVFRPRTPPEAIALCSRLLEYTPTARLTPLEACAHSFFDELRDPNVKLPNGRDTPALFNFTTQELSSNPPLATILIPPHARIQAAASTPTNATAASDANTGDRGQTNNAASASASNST

Regarding `C=C(C)[C@@]12O[C@@]3(/C=C/C=C/CCCCC)O[C@@H]1[C@@H]1[C@@H]4O[C@]4(CO)[C@@H](O)[C@]4(O)C(=O)C(C)=C[C@H]4[C@@]1(O3)[C@H](C)[C@H]2OC(C)=O` [YUANHUADINE], the 50% inhibitory concentration (IC50) in the data set with NCI-H1993 was 0.0047 µM; in data set [1], 5.6 µM; in the data set with SK-HEP1, 12.9 µM. Moreover, the “growth inhibition (GI)” value in the data set on MRC5 was “Non-toxic”. The “growth inhibition (GI)” value with A549 [2] is “inactive”. For the same compound, the Activity stood at 68.2% with A549 [3]; 0.3% in the data set on A549 [4]; 6.7% in the data set with A549 [5]; 62.2% in the data set with A549 [6]; 12% with A549 [7]; 25.1% in the data set on A549 [8]. The Activity was found to be 0.4% in the data set on A549 [9]; 22.2% in the data set on A549 [10]; 0.3% in the data set with A549 [11]; 61.1% in the data set with A549 [12]; 12.6% in the data set on A549 [13]; 26.3% in the data set with A549 [14]. In addition, the result in the data set with A549 [15] and with A549 [16] was Active. Also, the inhibition entry in data set [17] was “Dose-dependent effect”. The inhibition entry in data set [18], in [19], in data set [20] and in data set [21] was “Active” throughout.

As a reminder, the IC50 is the midpoint of a concentration-inhibition curve. A low value points to greater potency in that assay.
